High-throughput results: PubChem BioAssay, Sanford-Burnham Center for Chemical Genomics
DNMT1 inh – DNMT1 (human) enzyme inhibition | hit rate 0.83% among 360,000 | P26358 | inhibition (reported as % activation of signal), % at 10 µM | DNMT1 molecular beacon, Hinp1I cleavage, fluorescence | AID 588458; in the data active means inhibition above about 50%
Scp-1 inhibitor – inhibitors of human Scp-1 phosphatase. Q9GZU7. Recombinant Scp1, phosphopeptide, malachite green phosphate absorbance. inhibition, % at 20 µM. hit rate 0.88% among 340,000. AID 493091;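 active means inhibition above about 50% at 20 µM, limit read from the data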;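 further: plate controls were DMSO wells with enzyme for no effect and wells lacking enzyme for full effect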
Target sequence (Q9GZU7 76-261 limits assumed): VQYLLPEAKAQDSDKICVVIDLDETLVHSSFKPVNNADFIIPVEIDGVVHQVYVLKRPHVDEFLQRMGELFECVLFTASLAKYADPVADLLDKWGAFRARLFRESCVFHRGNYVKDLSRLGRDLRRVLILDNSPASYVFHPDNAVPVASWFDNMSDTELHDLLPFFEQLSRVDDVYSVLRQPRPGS
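Material: truncated SCP-1 phosphatase (76-261aa) / Buffer or medium: 50 mM Tris acetate pH 5.5, 0.005% Tween-20, 10 mM MgCl2 / Compound dosing: one concentration, 20 µM, with 1.0% DMSO / Incubation: 45 min room-temperature reaction, 5 min colour, 30 min stabiliser / Detection: colorimetric free-phosphate detection, absorbance 630 nm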
STEP inh – inhibitors of human striatal-enriched phosphatase STEP; hit rate 0.25% among 360,000; recombinant STEP, OMFP fluorogenic substrate, fluorescence; inhibition, % at 20 µM; P54829;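 active means inhibition at 20 µM, scaled per plate between control wells, above about 37%, limit read from the data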;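 further: 0% = DMSO with enzyme and substrate and 100% = substrate only without enzyme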
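Assay system: isolated STEP enzyme. Buffer or medium: pH 6.0 Bis-Tris with DTT and Tween 20. Also added: fluorogenic phosphatase substrate OMFP at 25 µM final. Dosing: 20 µM, 1% DMSO. Timing: 20 min reaction, room temperature, in the dark. Measured by: fluorescence intensity, excitation 480 nm, emission 540 nm. Evaluation: normalized % inhibition.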
SUMO1-SIM PPI – modulators of human SUMO1-mediated protein-protein interactions. P63165. SUMO1 binding to a labelled peptide, TR-FRET, 1 h. inhibition, % at 20 µM. hit rate 0.33% among 360,000; in the data active means inhibition above about 37%
Target sequence (P63165 whole entry, looked up): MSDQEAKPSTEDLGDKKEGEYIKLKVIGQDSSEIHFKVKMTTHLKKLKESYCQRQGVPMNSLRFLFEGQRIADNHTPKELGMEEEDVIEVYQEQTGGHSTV
LMPTP inh – blocks human LMPTP phosphatase | inhibition, % at 20 µM | AID 651560 | P24666 | recombinant LMPTP-A, OMFP fluorogenic substrate, fluorescence intensity | hit rate 0.22% among 360,000;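 active means compounds that cut the enzyme signal by at least half of the control window in the single-dose screen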;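 further: plate controls were DMSO wells with enzyme plus substrate for no effect and substrate without enzyme for full effect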
Target sequence (P24666 whole entry, looked up): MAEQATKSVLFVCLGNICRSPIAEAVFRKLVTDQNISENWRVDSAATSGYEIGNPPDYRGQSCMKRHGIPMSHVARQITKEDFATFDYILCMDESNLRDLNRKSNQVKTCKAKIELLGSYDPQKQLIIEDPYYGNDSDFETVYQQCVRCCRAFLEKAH
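Test system: LMPTP-A, protein tyrosine phosphatase of low molecular weight; Input: 0.625 nM enzyme; Incubation: 50 min dark incubation at room temperature; Signal: endpoint fluorescence intensity from OMFP dephosphorylation; Read-out basis: % inhibition versus control wells.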
Rpn11 inh – Rpn11 (human) deubiquitinase inhibition | human 26S proteasome, Ub4-pepOG fluorescence polarization; 20S core pre-blocked with epoxomicin | inhibition, % at 20 µM | hit rate 0.59% among 360,000;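 active means inhibition at 20 µM, scaled to each plate's controls, above about 33%, limit read from the data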
Rpn11 inh conf – Rpn11 inhibition confirmation, single concentration. purified human 26S proteasome, Ub4-pepOG fluorescence polarization; proteasome pretreated with epoxomicin. shares compounds with Rpn11 inh. hit rate 29% among 1,900. AID 602318. inhibition, % at 20 µM
MMP-2 inh – blocks human MMP-2, flagging nonselective RPN11 hits | shares compounds with Rpn11 inh | recombinant MMP-2, FRET peptide cleavage fluorescence | inhibition, % at 20 µM | hit rate 4% among 1,900;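 further: human MMP-2 activated beforehand with APMA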
Thrombin inh – thrombin (bovine) inhibition counter-screen; shares compounds with Rpn11 inh; bovine thrombin cleavage of Ub4-pepOG, fluorescence polarization; inhibition, % at 20 µM; hit rate 13% among 1,900; AID 602333;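 active means mean inhibition at least 40% at 20 µM, or signal 3 deviations below plate average, so some actives read negative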;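 further: plate controls were thrombin with DMSO for no effect and buffer wells lacking thrombin for full effect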
* marks the source's active call; other numbers are inactive results; · = no result shown. Rows were chosen to be rich in hits. Some 2.3% of all compounds tested hit in one or more screens of this group. Unless noted, no stated cut-off is given here; in the data, active means inhibition above about 40%; inactive means the rest.

SMILES	DNMT1 inh	Scp-1 inhibitor	STEP inh	SUMO1-SIM PPI	LMPTP inh	Rpn11 inh	Rpn11 inh conf	MMP-2 inh	Thrombin inh
COc1ccc(/C=N/N2CCN(Cc3ccc(C)cc3)CC2)cc1Br	-1	-1	4	0	-1	7	·	·	·
COc1ccc(C(C(=O)NCCC(C)C)N(CCO)C(=O)c2snc(C(N)=O)c2N)cc1 (stereo unspecified)	0	-1	0	-5	0	3	·	·	·
C/C=C\C(=O)Nc1cccc(C2=NOC3(C2)C[C@@H](C(N)=O)N(C(=O)C2(C)CC2)C3)c1 (stereo partly specified)	5	0	0	1	-2	-1	·	·	·
Cc1ccccc1-n1c(C)cc(/C=C2/C(=N)N3C(c4ccccc4)=CSC3=NC2=O)c1C	-11	-8	4	-1	2	103*	27	23	29
CCC(=O)NCc1cc(-c2nn(C)c(=O)c3ccccc23)ccc1C	1	-3	-2	9	-2	-17	·	·	·
CN(C)c1ccc(/C=C(/NC(=O)c2ccccc2)C(=O)N2CCCC2)cc1	0	-5	-2	-7	3	64*	0	29	-4
CC(C)c1csc(CN2CCC(C(=O)Nc3cccc(-c4ccco4)c3)CC2)n1	-29	·	0	6	0	18	·	·	·
N#CNC(=Nc1cccc(F)c1)SCc1ccccc1	-1	-1	-3	-2	0	47*	-24	-28	-25
N#Cc1ccc(-c2cccnc2)nc1SCC(=O)Nc1sc2c(c1C#N)CCC2	7	9	0	11	21	48*	26	9	20
COC(=O)C(Sc1ccc(Cl)cc1)C1SC(=S)N(Cc2ccccc2)C1=O (stereo unspecified)	8	·	-3	-5	0	56*	-13	-5	-5
COc1ccc(C#Cc2ccc3c(c2)O[C@@H](CN(C)C(=O)Nc2cccc(OC)c2)[C@H](C)CN([C@@H](C)CO)S3(=O)=O)cc1	-25	·	-1	-1	4	47*	41*	-41	38
Nc1ccc(-n2c(N)c(C(=O)NCc3ccc4c(c3)OCO4)c3nc4ccccc4nc32)cc1	-20	0	-6	3	3	5	·	·	·
N#C/C(=C\c1ccc(O)c(O)c1)C(=O)Nc1ccccc1	5	-20	1	-26	-1	56*	91*	9	27
C=CCn1c(N/N=C/c2ccc(O)cc2)nc2ccccc2c1=O	-7	3	-1	-6	1	-5	·	·	·
COc1ccc(-n2nc3c(N4CCC(C(=O)NCc5ccccc5C)CC4)nnc(C)c3c2C)cc1	21	30	-2	16	26	74*	34	-331	17
Cc1c(N=C/C=C2\N(C)c3ccccc3C2(C)C)c(=O)n(-c2ccccc2)n1C	0	-3	0	-18	-1	4	·	·	·
Nc1nc(-c2ccccc2)c(-c2ccccc2)n1N	0	-16	-2	-9	-2	56*	13	-31	14
CCC1(C)Cc2sc3c(=O)[nH]c(=S)[nH]c3c2CO1 (stereo unspecified)	6	1	2	4	-3	-3	·	·	·
COCCn1c(SCc2nc3ccccc3c(=O)[nH]2)nc2ccccc2c1=O	-3	-2	-2	0	-1	-6	·	·	·
COc1ccc(C2C(C#N)=C(N)Oc3cc(C)n(Cc4ccco4)c(=O)c32)cc1 (stereo unspecified)	33	-1	-3	18	0	46*	23	-23	6
Cc1ccc(C2CC(=O)C=C(Nc3ccc(Cl)cc3)C2)cc1 (stereo unspecified)	-2	-5	0	0	-1	85*	-6	-65	-15
O=c1[nH]c2cc3c(cc2cc1CN(Cc1ccccc1)Cc1nnnn1Cc1ccco1)OCCO3	4	-2	4	16	26	·	·	·	·
Nc1ccc2c(c1)C(=NO)c1cc([N+](=O)[O-])ccc1-2	-43	4	0	-17	2	44*	12	-3	7
CC(/C=C/c1ccc(N(C)C)cc1)=N/N=C1/NC(=O)CC(C(=O)Nc2ccc(Cl)cc2)S1 (stereo unspecified)	-31	2	-3	-5	4	65*	89*	23	87*
